Reference: publication PMC7111275 (European Journal of Medicinal Chemistry, 2013)

How the values were obtained:
[1] = test system: Hel cells; conditions: at 100 μM, Hel cell cultures
[2] = test system: HIV; test: Anti-HIV activity in cellular assay; assay type: cell-based; conditions: Human immunodeficiency virus 1, read-out: Anti-HIV activity EC90
[3] = test system: PBMC, human lymphoblastoid CEM and Vero cells; test: Cytotoxicity testing in PBMC, CEM and Vero cells; assay type: cell-based; conditions: at 100 μM
[4] = test system: hepatitis C virus (HCV) replicon in Huh 7 cells; test: Subgenomic HCV replicon system in Huh 7 cells; assay type: cell-based; conditions: 10 μM
In short: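 Huh 7 Clone B cells carrying subgenomic HCV replicon RNA were seeded at 3000 cells/well and given test compound at 10 μM in triplicate immediately after seeding. After 5 days at 37 °C in 5% CO2, total RNA was extracted. Replicon RNA was measured against an rRNA internal control by one-step multiplex real-time RT-PCR. ΔCt was taken versus the no-drug control, where ΔCt 3.3 = 1-log reduction; rRNA ΔCt gave cytotoxicity. 2′-C-Me-C at 10 μM served as the control.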

CC(C)(C)C(=O)OCOP(=O)(C/C=C/Cn1cc(CO)nn1)OCOC(=O)C(C)(C)C [Compound 31, (E)-1-(4′-Bis(POM)-phosphinylbut-2′-enyl)-4-(hydroxymethyl)-1,2,3-triazole]
Cytotoxicity (in words) [1]: no observed cytotoxicity

CC(C)(C)C(=O)OCOP(=O)(C/C=C/Cn1ccc(N)nc1=O)OCOC(=O)C(C)(C)C [Compound 8a, (E)-N^1-(4′-Bis(POM)phosphinyl-2′-butenyl)-cytosine]
EC90 [2]: > 100 µM | Cytotoxicity (in words) [3]: without significant cytotoxicity | Anti-HCV activity (in words) [4]: pronounced anti-HCV activity

CC(C)(C)C(=O)OCOP(=O)(C/C=C/Cn1cc(C(=O)O)nn1)OCOC(=O)C(C)(C)C [Compound 24, (E)-1-(4′-Bis(POM)-phosphinylbut-2′-enyl)-4-(carboxylic acid)-1,2,3-triazole]
Cytotoxicity (in words) [3]: without significant cytotoxicity | Anti-HCV activity (in words) [4]: pronounced anti-HCV activity

CC(C)(C)C(=O)OCOP(=O)(C/C=C/Cn1ccnc(C(N)=O)c1=O)OCOC(=O)C(C)(C)C [Compound 14, (E)-N^1-(4′-Bis(POM)-phosphinylbut-2′-enyl)-3-oxo-pyrazine-2-carboxamide]
Cytotoxicity (in words) [3]: without significant cytotoxicity | Anti-HCV activity (in words) [4]: pronounced anti-HCV activity

COC(=O)c1nccn(C/C=C/CP(=O)(OCOC(=O)C(C)(C)C)OCOC(=O)C(C)(C)C)c1=O [Compound 13, (E)-N^1-(4′-Bis(POM)-phosphinylbut-2′-enyl)-3-oxo-pyrazine-2-methylester]
Cytotoxicity (in words) [3]: without significant cytotoxicity | Anti-HCV activity (in words) [4]: pronounced anti-HCV activity
